Experimental data taken from paper PMC10194330 (Virus Research, 2022).

Assays:
HCV = settings: ref Bost et al., 2003; cited from earlier work
ZIKV = settings: ref Sultana et al., 2018; cited from earlier work
BHK-21 cells [1] = experiment: Fluorescence imaging of microtubules, MTOC and endoplasmic reticulum; type: cell-based; settings: for MTOC localization/detection: BHK-21 cells, 24 h treatment
Summary of the method: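 BHK-21 cells on coverslips infected (MOI=1, 2 h) or mock, then treated 24 h with test compound from 6 or 12 hpi. Fixed in 3.8% paraformaldehyde. Microtubules stained with anti-α/β-tubulin and MTOC with anti-γ-tubulin; […] used as comparator. For ER imaging, cells were transfected with pmKate2-ER plasmid and infected 24 h later. Imaged with a 60x objective.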

DENV-2 [2] = experiment: Time-of-addition; type: cell-based, Dengue virus; settings: S.71 72.4 μM, POD 0.1 μM added at 6 and 12 hpi, 24 h exposure, MOI=1
Summary of the method: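 BHK-21 cells infected (MOI=1, 2 h, 37 °C, 5% CO2) and washed with PBS. DMEM with 2% FBS containing test compound (72.4 µM; positive control 0.1 µM) added at 6, 12, 24 or 36 hpi, then incubated a further 24 h. Supernatant titrated by plaque assay. DMSO <0.05%. Three independent experiments, mean ± s.e.m., one-way ANOVA.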

DENV-2 [3] = experiment: Post-infection plaque reduction assay; type: cell-based, Dengue virus; settings: S.71 at 50 and 100 μM, POD at 0.1 μM; six days
Summary of the method: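 BHK-21 cells infected with DENV-2 (MOI=1) for 2 h at 37 °C, 5% CO2, then washed with PBS. Test compound (12.5–100 µM) added in 1.5% carboxymethylcellulose medium; positive control as log dilutions 0.1–100 µM. Incubated 6 days, then plaques counted in 3 independent assays. EC50 defined as the concentration reducing viral plaques by 50%.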

BHK-21 cells [4] = experiment: Annexin V staining, size and granularity; type: cell-based; settings: infected or uninfected BHK-21 cells, 24 h
Summary of the method: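 Infected and/or treated BHK-21 cells resuspended in binding buffer with annexin V, incubated 15 min at 4 °C, then diluted with binding buffer and centrifuged 5 min. Analysed by flow cytometry for annexin V, with cell size from forward scatter (FSC) and granularity from side scatter (SSC).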

BHK-21 cells [5] = experiment: Cytotoxicity assay; type: cell-based
DENV-2 [6] = experiment: Fluorescence imaging of dsRNA and ENV protein; type: cell-based, Dengue virus; settings: treatment at 6 and 12 hpi; S.71 72.4 µM, POD 0.1 µM
Summary of the method: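 BHK-21 cells on coverslips infected with DENV-2 (MOI=1, 2 h). Test compound (72.4 µM; positive control 0.1 µM) added at 6 or 12 hpi and left 24 h. Cells washed with cytoskeleton buffer, fixed in 3.8% paraformaldehyde and immunostained for ENV (4G2) and dsRNA (J2), with tubulin and Hoechst nuclei. Imaged with a 60x objective; mean fluorescence intensity quantified. Three independent triplicate experiments; unpaired t-test.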

DENV-2 [7] = experiment: Negative-strand RNA production; type: cell-based, Dengue virus; settings: S.71 72.4 μM, POD 0.1 μM; 6 and 12 hpi
BHK-21 cells [8] = experiment: Cell recovery assay; type: cell-based
Summary of the method: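 BHK-21 cells on coverslips exposed 24 h to test compound. Compound then removed, monolayers washed and cultured 3 days in DMEM with 2% FBS. Cells fixed with 3.8% paraformaldehyde and nuclei stained with Hoechst 33342. Morphology imaged by differential interference contrast with a 60x objective.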

ER = settings: treatment during 2 h; ref Terasaki et al., 1986; cited from earlier work

CC(=O)O[C@H]1C(=O)[C@@]2(C)[C@H]([C@H](OC(=O)c3ccccc3)[C@]3(O)C[C@H](OC(=O)[C@H](O)[C@@H](NC(=O)c4ccccc4)c4ccccc4)C(C)=C1C3(C)C)[C@]1(OC(C)=O)CO[C@@H]1C[C@@H]2O [paclitaxel]
HCV viral infection (HCV): reduced | ZIKV viral infection (ZIKV): reduced

COc1cc2c(c(OC)c1OC)-c1ccc(OC)c(=O)cc1[C@@H](NC(C)=O)CC2 [colchicine]
HCV viral infection (HCV): reduced | ZIKV viral infection (ZIKV): reduced

COc1cc([C@@H]2c3cc4c(cc3[C@H](O)[C@H]3COC(=O)[C@H]23)OCO4)cc(OC)c1OC [POD, Podophyllotoxin]
effect on rough endoplasmic reticulum (BHK-21 cells [1]; 6 hpi or 12 hpi, infected and mock cells): ER retraction | MTOC localization/detection (BHK-21 cells [1]): not detected | cell morphology and microtubule distribution (BHK-21 cells [1]; infected and uninfected cells treated at 6 or 12 hpi, 24 h, S.71 72.4 µM, POD 0.1 µM): round morphology and fragmented microtubules | viral yield of DENV-2 (DENV-2 [2]): effective | viral titer in post-infection treatment (DENV-2 [3]): effective | cell granularity (SSC) (BHK-21 cells [4]): increase in cell granularity | cell size (FSC) (BHK-21 cells [4]): changes in cell size were not observed | phosphatidylserine exposure (annexin V) (BHK-21 cells [4]): nor changes in phosphatidylserine exposure | concentrations at which very toxic (BHK-21 cells [5]; CC50 could not be determined): > 1000 nM | effect on cells below 1 µM (BHK-21 cells [5]; below 1 µM): cytostatic | ENV protein signal (MFI) (DENV-2 [6]): significant decreases | dsRNA signal (MFI) (DENV-2 [6]): significant decreases | negative-strand RNA copies (DENV-2 [7]): low numbers of copies | recovery of cell morphology after treatment removal (BHK-21 cells [8]; 24 h treatment, then nutrient-supplemented medium): recovered their normal morphology after three days | nuclei after 24 h treatment (BHK-21 cells [8]; BHK-21 cells, 24 h): pyknotic and fragmented nuclei

COC(=O)Nc1nc2ccc(C(=O)c3cccs3)cc2[nH]1 [nocodazole]
MTOC localization/detection (BHK-21 cells [1]): not detected | HCV viral infection (HCV): reduced | effect on ER (ER): ER retraction | ZIKV viral infection (ZIKV): reduced
